Assays:
TAZ2 domain of CBP = assay: In vitro GB1 pulldown, TAZ2; type: binding, mouse; settings: H6GB1 alone as negative control; legend refers to TAZ1 and TAZ2
[1] = test system: pRb acetylation in BJ cells; assay: In-cell pRb acetylation assay; type: cell-based, human; settings: retroviral transduction, vs control vector (BP)
Outline: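 Human BJ foreskin fibroblasts (DMEM, 10% calf serum) stably transduced with LXSN control vector or E7 retrovirus and selected in 600 μg/ml G418. Lysed by sonication in NETN containing butyrate, TSA, phosphatase and protease inhibitors. Anti-pRb IP from 0.8–1.0 mg extract, SDS-PAGE, blots probed for acetyl-lysine and pRb, ECL. Background-corrected AcK/pRb band ratio normalised to vector, mean of two independent experiments.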

pRb in BJ cells = assay: pRb level by Western blot, BJ cells; type: cell-based, human; settings: retroviral transduction, vs control vector (BP); lysates and IP
Outline: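 Human BJ fibroblasts (DMEM, 10% calf serum) retrovirally transduced with LXSN control vector or E7 and G418-selected (600 μg/ml). Sonicated in NETN buffer with phosphatase, deacetylase and protease inhibitors. Both lysates and anti-pRb immunoprecipitates (0.8–1.0 mg extract) resolved on 7–8% SDS-PAGE and Western blotted with anti-pRb, ECL detection.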

[2] = test system: pRb acetylation in MEF cells; assay: In-cell pRb acetylation assay, MEF cells; type: cell-based, mouse; settings: for pRb acetylation, MEF cells before Cre treatment: floxed CBP/p300 MEF, prior to Cre
Outline: (§1)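 Primary mouse embryonic fibroblasts homozygous for floxed CBP and p300 alleles, grown in DMEM with 10% calf serum, stably transduced with LXSN-E7 retrovirus and selected in 600 μg/ml G418. Lysed in NETN with inhibitors. pRb immunoprecipitated from 0.8–1.0 mg extract, 7–8% SDS-PAGE, PVDF blots probed with anti-pRb or anti-acetyl-lysine, ECL.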

pRb in MEF cells = assay: pRb level by Western blot, MEF cells; type: cell-based, mouse; settings: floxed CBP/p300 MEF, prior to Cre
Outline: as §1

p300 TAZ1 domain = settings: read-out: affinity measured by sedimentation equilibrium for p300 TAZ1; 4°C; cited from earlier work
[3] = test system: p53 transcriptional activity; settings: in cells; cited from earlier work
[4] = test system: N-terminal region of p300, encompassing the TAZ1 (or CH1) domain; settings: buffer containing 2.5 mM EDTA; cited from earlier work
p130 = settings: in vitro; cited from earlier work
cellular transformation = settings: epithelial cells, E7 alone; cited from earlier work
[5] = test system: HPV E2 transcriptional activity; settings: cited from earlier work
[6] = biological target: T1, TAZ2 domain of CBP (residues 1764–1855) (Mus musculus, UniProt P45481); assay: Fluorescence anisotropy, competition with ppE7; type: binding; settings: phosphorylated vs non-phosphorylated (Table 1)
T1 sequence (P45481 1764-1855): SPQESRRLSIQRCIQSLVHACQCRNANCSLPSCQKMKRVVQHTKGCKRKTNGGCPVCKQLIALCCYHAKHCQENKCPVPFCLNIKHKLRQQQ

[7] = biological target: T1, TAZ2 domain of CBP (residues 1764–1855); assay: 1H-15N HSQC NMR titration of 15N-TAZ2; type: binding; settings: TAZ2 vs TAZ1 of CBP; fluorescence and NMR
[8] = test system: TAZ2 domain of CBP with pRb-AB; assay: 1H-15N HSQC NMR of 15N-TAZ2 with E7; type: binding, mouse; settings: 15N-TAZ2:E7:pRb-AB 1:0.25:1; NMR buffer pH 6.8
pocket domain of pRb = settings: read-out: Kd for pRb; pRb pocket domain (pRb-AB); cited from earlier work

Which “pulldown signal vs H6GB1 background” value (TAZ2 domain of CBP) does the source give for “STAT1(710-750): STAT1 residues 710-750, positive control (SEVHPSRLQTTDNLLPMSPEEFDEVSRIVGSVEFDSMMNTV)” here?
The value was “bind significantly above the background signal”.

What does the source list for “E7(1-98): full length high-risk HPV16 E7 (residues 1-98), homodimer”?
pRb acetylation, BJ cells ([1]; listed as E7): increased levels of acetylation; pRb acetylation, BJ cells ([1]; listed as full-length E7): enhanced; pRb acetylation, BJ cells ([1]; listed as full-length HPV16 E7): Enhanced acetylation of pRb; pRb level, BJ cells (pRb in BJ cells): decreased levels of pRb; E7-induced pRb acetylation, MEF cells lacking CBP/p300 ([2]; Cre-treated MEF cells, listed as full-length HPV16 E7): acetylation levels were substantially decreased in CBP/p300^−/− cells; pRb acetylation, MEF cells before Cre treatment ([2]; listed as E7): increased levels of pRb acetylation; pRb acetylation, MEF cells before Cre treatment ([2]; listed as full-length HPV16 E7): Enhanced acetylation of pRb; pRb level, MEF cells before Cre treatment (pRb in MEF cells): significantly decreased levels of pRb; Kd (p300 TAZ1 domain): 900 to 3500 nM; inhibition of p53 transcriptional activity [3]: inhibit p53 transcriptional activity in cells; interaction with p300 regions in GST pulldown [4]: interacts most strongly with the N-terminal region of p300, encompassing the TAZ1 (or CH1) domain; enhancement of p300-mediated acetylation of p130 (p130): enhances p300-mediated acetylation of the retinoblastoma protein family member p130; transformation and immortalization (cellular transformation): sufficient to transform and immortalize epithelial cells, albeit with lower efficiency; repression of HPV E2 transcriptional activity [5]: represses HPV E2 transcriptional activity

Which “enhancement of binding to TAZ2 by CKII phosphorylation of Ser31 and Ser32” value [6] does the source give for “16-E7(1-51): construct containing the disordered CR1 and CR2 domains, residues M1-H51, of HPV16 E7” here?
Its value is 3 -fold.

And the “tighter binding to TAZ2 than to TAZ1” value [7]?
The value was ~ 1000 -fold.

And the “ternary complex (TAZ2:E7:pRb-AB) formation by NMR” value [8]?
Its value is “unable to support ternary complex formation”.

And the “pRb acetylation, BJ cells” value [1]?
Its value is “comparable to control cells”.

What about the “pRb level, BJ cells” value (pRb in BJ cells) of the same substance?
Its value is “comparable to control cells”.

With “pp16-E7(1-51): HPV16 E7(1-51) phosphorylated by casein kinase II (CKII) at serines 31 and 32” as the substance, how does the Kd (pocket domain of pRb) read?
The Kd was 2 nM.

For “p53(13-61): p53 residues 13-61, positive control”, which “pulldown signal vs H6GB1 background” value (TAZ2 domain of CBP) is on record?
Its value is “bind significantly above the background signal”.

From paper PMC4258470 (Journal of molecular biology, 2014)
